MDM2 E3 inh: blocks human Mdm2 ubiquitin ligase activity; 210,000 tested, 0.11% active; signal enhancement, % at 5 µM; Q00987; cell-based MDM2 ubiquitination luciferase reporter, 2 h; 0 = plate control, 100 = twice control, blank-subtracted;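 active = signal enhancement of 30% or more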;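 note: luminescence tracks abundance of the self-degrading MDM2-luciferase fusion protein; higher signal means inhibition of MDM2 E3 ligase activity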
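Material: Stable MDM2–luciferase fusion reporter cells | Amount: 2000 cells seeded into each well | Dosing: One concentration, 5 µM, with 0.2% DMSO | Incubation: 4 h cell settling then 2 h compound exposure, 37 °C | Measured by: Luciferase luminescence | Read-out basis: % enhancement relative to plate controls after blank subtraction | Benchmarks: Control and blank well means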
S1P4 ag: human S1P4 receptor agonism; O95977; S1P4-expressing cell line, agonist reporter assay; activation, % at 4.98 µM; 220,000 tested, 0.35% active; in the data active = activation above about 11%;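 note: 0% = DMSO vehicle and 100% = reference agonist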
Target sequence (O95977 whole entry, looked up): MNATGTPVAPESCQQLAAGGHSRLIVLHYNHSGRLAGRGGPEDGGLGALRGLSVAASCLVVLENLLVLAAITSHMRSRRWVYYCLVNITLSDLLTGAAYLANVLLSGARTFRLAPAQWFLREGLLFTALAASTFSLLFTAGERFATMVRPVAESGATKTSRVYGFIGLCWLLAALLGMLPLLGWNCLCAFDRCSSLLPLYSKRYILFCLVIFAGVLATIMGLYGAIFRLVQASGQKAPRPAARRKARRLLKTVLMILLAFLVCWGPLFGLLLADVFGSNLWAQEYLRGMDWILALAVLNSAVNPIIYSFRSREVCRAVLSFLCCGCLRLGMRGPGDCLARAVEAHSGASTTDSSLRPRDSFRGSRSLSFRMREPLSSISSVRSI
S1P4 antagonist: antagonists of human S1P4 receptor; inhibition, % at 4.98 µM; S1P4-expressing cells, antagonist mode, reporter read-out; 220,000 tested, 0.26% active; O95977; in the data active = inhibition above about 29%;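 note: 0% = wells stimulated with agonist and 100% = vehicle wells without agonist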
S1P3 antagonist: blocks the human S1P3 receptor; CHO S1P3 NFAT-BLA reporter, FRET fluorescence, antagonist mode; Q99500; inhibition, % at 4.98 µM; 170,000 tested, 0.27% active;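 active = inhibition above the plate cutoff, the mean inhibition of test wells on that plate plus 3 SD, cut at about 28% in these data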;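 note: cells challenged with S1P at its EC80 of 0.8 µM; blue over green emission ratio from cleaved BLA substrate after 4 h stimulation; 0% = S1P-stimulated wells and 100% = unstimulated DMSO-only wells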
Calb biofilm kill: mixtures killing C. albicans biofilm | C. albicans biofilm persisters + clotrimazole, fluorescence viability; primary screen in compound mixtures of four per well | inhibition, % at 7.6 µM | 120,000 tested, 0.02% active | AID 1242;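 active = inhibition above 30.3% in the primary screen of four-compound pools, then above 30% when the compound was retested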;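 note: compounds exposed to preformed 24 h biofilms for 48 h; 0% = untreated biofilm control and 100% = clotrimazole plus chlorhexidine kill blank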
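System: C. albicans CAF4-2 wild-type biofilms; Medium: RPMI/MOPS medium, pH 7.0; Reagent: Clotrimazole, 50 µg/mL; Times: biofilm formation 24 h, compound exposure 48 h, 37 °C; Detection: 2-h Alamar Blue fluorescence, 535/590 nm excitation/emission; Evaluation: percent inhibition of biofilm viability.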
S1P4 agonist cf: human S1P4 agonism, confirmation; shares compounds with S1P4 ag; S1P4 agonist cell-based reporter assay; activation, % at 4.98 µM; 740 tested, 7% active; AID 1523; in the data active = activation above about 12%;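 note: 0% = vehicle and 100% = full reference agonist response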
S1P1 agonist: activates human S1P1, counter-screen for S1P4 agonists; activation, % at 4.98 µM; shares compounds with S1P4 ag; 740 tested, 4% active; S1P1 agonist cell-based assay, activation; AID 1563; in the data active = activation above about 21%;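 note: 0% = vehicle wells and 100% = reference agonist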
* = called active by the depositor. Rows were chosen to be rich in hits. Some 0.9% of all compounds tested hit in one or more screens of this group.

Screening Cc1ccc(CCNC(=O)CN2C(=O)COc3ccccc32)cc1 returned MDM2 E3 inh -16.7, S1P4 ag -1.1, S1P4 antagonist -2.2 and S1P3 antagonist 12.0.
CC1OC23CCCCC2C(C#N)(C(=N)O3)C1(C#N)C#N (centres undefined) was read as MDM2 E3 inh -6.5, S1P4 ag 12.5*, S1P4 antagonist 11.3, Calb biofilm kill 12.9, S1P4 agonist cf -0.9 and S1P1 agonist -1.0.
Cc1cc(=O)oc2cc3c(cc12)OCCO3 was read as MDM2 E3 inh 3.7, S1P4 ag -0.3, S1P4 antagonist -13.0 and S1P3 antagonist -11.9.
Screening CCOC(=O)C1CCN(c2ncnc3c2oc2ccc(Cl)cc23)CC1 returned MDM2 E3 inh -22.2, S1P4 ag 186.9*, S1P4 antagonist -1.4, S1P3 antagonist -6.3, S1P4 agonist cf -2.3 and S1P1 agonist -1.3.
For CCCN(CCC)CCCNC(=S)Nc1ccc2nc3n(c(=O)c2c1)CCCCC3 the results were MDM2 E3 inh 2.8, S1P4 ag 0.2, S1P4 antagonist -9.5, S1P3 antagonist -16.1 and Calb biofilm kill 10.6.
CCCCNC(=O)CC1S/C(=N/N=C/c2ccc(OC)cc2)NC1=O (centres undefined) was read as MDM2 E3 inh -10.5, S1P4 ag 12.2*, S1P4 antagonist -4.5, S1P3 antagonist -14.2, Calb biofilm kill 6.6, S1P4 agonist cf -2.4 and S1P1 agonist 2.9.
For Nn1cc(-c2ccccc2)nc1SCC(=O)NCCc1ccccc1 the results were MDM2 E3 inh -5.9, S1P4 ag -1.6, S1P4 antagonist 22.2, S1P3 antagonist -0.2 and Calb biofilm kill 15.1.
NC(=S)NNC(=O)c1cccc(Cl)c1 was read as MDM2 E3 inh -14.0, S1P4 ag -0.2, S1P4 antagonist -1.2, S1P3 antagonist 12.1 and Calb biofilm kill 12.9.
For CCCc1ccc(OCC(=O)Nc2cc(S(=O)(=O)CC)ccc2O)cc1 the results were MDM2 E3 inh 4.1, S1P4 ag 12.4*, S1P4 antagonist -20.2, S1P3 antagonist 2.4, Calb biofilm kill 24.7, S1P4 agonist cf -0.8 and S1P1 agonist 2.0.
`Cc1ccc(-n2ncc3c(=O)n(CC(=O)OCc4ccccc4)cnc32)cc1` gave MDM2 E3 inh 6.4, S1P4 ag 16.9*, S1P4 antagonist -27.8, S1P3 antagonist -28.0, S1P4 agonist cf -1.8 and S1P1 agonist -2.4.
For COc1ccc(-c2cc(C(=O)Nc3c(C)nn(Cc4ccccc4)c3C)no2)cc1 the results were MDM2 E3 inh 13.9, S1P4 ag -1.6 and S1P4 antagonist -1.5.
Screening Cn1cccc1/C=C1\CCc2ccccc2C1=O returned MDM2 E3 inh -7.5, S1P4 ag 38.6*, S1P4 antagonist -12.2, S1P3 antagonist -1.4, Calb biofilm kill 23.9, S1P4 agonist cf -2.0 and S1P1 agonist -6.9.
`CN1N=C(C(C)(C)C)CSC1=Nc1ccccc1` gave MDM2 E3 inh -0.2, S1P4 ag 1.1, S1P4 antagonist -6.1, S1P3 antagonist 1.8 and Calb biofilm kill 13.7.
For Cc1cc2c(NS(=O)(=O)c3ccc(F)cc3)cccc2nn1 the results were MDM2 E3 inh -8.3, S1P4 ag 116.3*, S1P4 antagonist -6.3, S1P3 antagonist -6.3, Calb biofilm kill 13.8, S1P4 agonist cf -1.1 and S1P1 agonist 1.5.
`C#CCSc1nnnn1-c1cccc(Cl)c1` gave MDM2 E3 inh -9.1, S1P4 ag -1.8, S1P4 antagonist -0.8, S1P3 antagonist 4.1 and Calb biofilm kill 18.1.
For CC(C)C(=O)NC(=S)Nc1ccccc1C(=O)NC1CCCCC1 the results were MDM2 E3 inh -6.1, S1P4 ag 57.9*, S1P4 antagonist -9.5, S1P3 antagonist 10.9, Calb biofilm kill 16.0, S1P4 agonist cf -1.4 and S1P1 agonist 5.6.
`Cn1c(=O)oc2cc(S(=O)(=O)N3CCC(C(=O)NCCc4ccccc4)CC3)ccc21` gave MDM2 E3 inh -1.1, S1P4 ag 13.9*, S1P4 antagonist -5.5, S1P3 antagonist 9.6, Calb biofilm kill 16.7, S1P4 agonist cf -1.5 and S1P1 agonist -7.0.
CC1CCCN(Cc2nc(Cc3ccccc3Cl)no2)C1 (centres undefined) was read as MDM2 E3 inh -7.4, S1P4 ag 1.0, S1P4 antagonist 5.0, S1P3 antagonist 1.4 and Calb biofilm kill 14.4.
`COc1ccc(-c2cc(C(=O)N/N=C/c3ccc(OC)c(COCC(F)(F)C(F)F)c3)c3ccccc3n2)c(OC)c1` gave MDM2 E3 inh -10.8, S1P4 ag 72.1*, S1P4 antagonist -8.9, S1P4 agonist cf -2.1 and S1P1 agonist -6.7.
Screening Clc1ccc(N2CCN(c3ncnc4c3oc3ccccc34)CC2)cc1 returned S1P3 antagonist 14.2.
CCOC(=O)c1nsnc1NCCSC(=N)N was read as MDM2 E3 inh -4.0, S1P4 ag 0.8, S1P4 antagonist -9.1, S1P3 antagonist -3.0 and Calb biofilm kill 7.2.
`COC(=O)c1cc(OC)c(OC)cc1NC(=O)c1ccccc1C` gave MDM2 E3 inh -10.2, S1P4 ag 0.4, S1P4 antagonist 3.9, S1P3 antagonist 11.9 and Calb biofilm kill 11.2.
For CSC1=C(C#N)C(=O)NC(c2ccccc2O)S1 (centres undefined) the results were MDM2 E3 inh -10.2, S1P4 ag -0.8, S1P4 antagonist -1.2, S1P3 antagonist -11.3 and Calb biofilm kill 18.8.
For Cc1cc(=O)oc2cc3c(cc12)OCCN3 the results were MDM2 E3 inh -5.9, S1P4 ag 11.5*, S1P4 antagonist -9.5, S1P3 antagonist -52.2, S1P4 agonist cf 5.3 and S1P1 agonist 5.0.
For Cn1c(SCC(=O)Nc2cccc(S(=O)(=O)NC3=NCCCCC3)c2)nnc1-c1ccccc1 the results were MDM2 E3 inh -4.4, S1P4 ag 0.0, S1P4 antagonist 4.6, S1P3 antagonist -6.0 and Calb biofilm kill 13.5.
For O=C(c1cnc2ccc(Cl)cc2c1Cl)N1CCOCC1 the results were MDM2 E3 inh -6.6, S1P4 ag 25.6*, S1P4 antagonist -5.6, S1P3 antagonist -4.2, Calb biofilm kill 10.3, S1P4 agonist cf -1.3 and S1P1 agonist -0.3.
`CCOC(=O)c1cc(NC(=O)c2ccc(OC)cc2)c(=O)oc1-c1ccccc1` gave MDM2 E3 inh -8.2, S1P4 ag 22.1*, S1P4 antagonist 13.4, S1P4 agonist cf -1.6 and S1P1 agonist 9.8.
CC(C)c1ccc(/C=C(\c2nc3ccccc3[nH]2)S(=O)(=O)c2ccccc2)cc1 was read as MDM2 E3 inh 27.2, S1P4 ag -0.9, S1P4 antagonist 23.6, S1P3 antagonist 10.0 and Calb biofilm kill 4.5.

Screening data (PubChem BioAssay)
